Data taken from ChEMBL document CHEMBL5058577, “EUbOPEN Chemogenomics Library 2 (Multiplex)” (2022).

Tested on: U2OS
Experiment: Multiplex assay against U2OS
Format: toxicity, cell-based
Details: human
In short: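 Compound was added to live cells that had been stained at seeding with Hoechst33342, BioTracker Green Microtubule Cytoskeleton Dye, MitoTracker Red and Annexin V Alexa Fluor 680, and imaging followed on a CQ1 microscope at 37°C and 5% CO2. CellPathfinder machine-learning gating divided cells into Hoechst high-intensity objects or normal cells, normal cells into healthy, pyknosed or fragmented nuclei, and pyknosed cells into mitotic or apoptotic. Tubulin, mitochondrial-mass and membrane-permeability phenotypes are per cents of healthy-nucleus cells.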

[1] = 12 h, 1 µM, compound concentration 1 uM, replicate 1
[2] = 12 h, 1 µM, compound concentration 1 uM, replicate 2
[3] = 12 h, 10 µM, compound concentration 10 uM, replicate 1
[4] = 12 h, 10 µM, compound concentration 10 uM, replicate 2
[5] = 24 h, 1 µM, compound concentration 1 uM, replicate 1
[6] = 24 h, 1 µM, compound concentration 1 uM, replicate 2
[7] = 24 h, 10 µM, compound concentration 10 uM, replicate 1
[8] = 24 h, 10 µM, compound concentration 10 uM, replicate 2
[9] = 48 h, 1 µM, compound concentration 1 uM, replicate 1
[10] = 48 h, 1 µM, compound concentration 1 uM, replicate 2
[11] = 48 h, 10 µM, compound concentration 10 uM, replicate 1
[12] = 48 h, 10 µM, compound concentration 10 uM, replicate 2

COc1cc(C(=O)N2CC[C@@H](O)[C@@H](N)C2)cc2nc(-c3cc4ccccc4n3CC3CC3)n(C)c12.Cl
Population Apoptotic (%) [1]: 50%
Population Fragmented Nuclei (%) [1]: 32%
Population Healthy Nuclei (%) [1]: 53%
Population Hoechst High Intensity Objects (%) [1]: 4%
Population Membrane Permeable-Phenotype (%) [1]: 38%
Population Mitochondria Different-Phenotype (%) [1]: 16%
Population Mitotic Cells (%) [1]: 50%
Population Normal (%) [1]: 95%
Population Pyknosed Nuclei (%) [1]: 14%
Population Tubulin-Different-Phenotype (%) [1]: 29%
Total Cell Count [1]: 223
Population Apoptotic (%) [2]: 75%
Population Fragmented Nuclei (%) [2]: 15%
Population Healthy Nuclei (%) [2]: 75%
Population Hoechst High Intensity Objects (%) [2]: 1%
Population Membrane Permeable-Phenotype (%) [2]: 20%
Population Mitochondria Different-Phenotype (%) [2]: 18%
Population Mitotic Cells (%) [2]: 25%
Population Normal (%) [2]: 98%
Population Pyknosed Nuclei (%) [2]: 8%
Population Tubulin-Different-Phenotype (%) [2]: 15%
Total Cell Count [2]: 92
Population Apoptotic (%) [3]: 68%
Population Fragmented Nuclei (%) [3]: 23%
Population Healthy Nuclei (%) [3]: 38%
Population Hoechst High Intensity Objects (%) [3]: 6%
Population Membrane Permeable-Phenotype (%) [3]: 75%
Population Mitochondria Different-Phenotype (%) [3]: 88%
Population Mitotic Cells (%) [3]: 31%
Population Normal (%) [3]: 93%
Population Pyknosed Nuclei (%) [3]: 37%
Population Tubulin-Different-Phenotype (%) [3]: 96%
Total Cell Count [3]: 208
Population Apoptotic (%) [4]: 56%
Population Fragmented Nuclei (%) [4]: 16%
Population Healthy Nuclei (%) [4]: 61%
Population Hoechst High Intensity Objects (%) [4]: 5%
Population Membrane Permeable-Phenotype (%) [4]: 79%
Population Mitochondria Different-Phenotype (%) [4]: 91%
Population Mitotic Cells (%) [4]: 44%
Population Normal (%) [4]: 94%
Population Pyknosed Nuclei (%) [4]: 22%
Population Tubulin-Different-Phenotype (%) [4]: 94%
Total Cell Count [4]: 120
Population Apoptotic (%) [5]: 78%
Population Fragmented Nuclei (%) [5]: 28%
Population Healthy Nuclei (%) [5]: 54%
Population Hoechst High Intensity Objects (%) [5]: 3%
Population Membrane Permeable-Phenotype (%) [5]: 19%
Population Mitochondria Different-Phenotype (%) [5]: 14%
Population Mitotic Cells (%) [5]: 21%
Population Normal (%) [5]: 96%
Population Pyknosed Nuclei (%) [5]: 17%
Population Tubulin-Different-Phenotype (%) [5]: 12%
Total Cell Count [5]: 243
Population Apoptotic (%) [6]: 75%
Population Fragmented Nuclei (%) [6]: 18%
Population Healthy Nuclei (%) [6]: 69%
Population Hoechst High Intensity Objects (%) [6]: 2%
Population Membrane Permeable-Phenotype (%) [6]: 17%
Population Mitochondria Different-Phenotype (%) [6]: 18%
Population Mitotic Cells (%) [6]: 25%
Population Normal (%) [6]: 97%
Population Pyknosed Nuclei (%) [6]: 11%
Population Tubulin-Different-Phenotype (%) [6]: 17%
Total Cell Count [6]: 109
Population Apoptotic (%) [7]: 84%
Population Fragmented Nuclei (%) [7]: 25%
Population Healthy Nuclei (%) [7]: 35%
Population Hoechst High Intensity Objects (%) [7]: 4%
Population Membrane Permeable-Phenotype (%) [7]: 57%
Population Mitochondria Different-Phenotype (%) [7]: 88%
Population Mitotic Cells (%) [7]: 15%
Population Normal (%) [7]: 95%
Population Pyknosed Nuclei (%) [7]: 38%
Population Tubulin-Different-Phenotype (%) [7]: 78%
Total Cell Count [7]: 222
Population Apoptotic (%) [8]: 71%
Population Fragmented Nuclei (%) [8]: 26%
Population Healthy Nuclei (%) [8]: 48%
Population Membrane Permeable-Phenotype (%) [8]: 50%
Population Mitochondria Different-Phenotype (%) [8]: 85%
Population Mitotic Cells (%) [8]: 28%
Population Pyknosed Nuclei (%) [8]: 25%
Population Tubulin-Different-Phenotype (%) [8]: 90%
Total Cell Count [8]: 133
Population Apoptotic (%) [9]: 82%
Population Fragmented Nuclei (%) [9]: 23%
Population Healthy Nuclei (%) [9]: 61%
Population Hoechst High Intensity Objects (%) [9]: 2%
Population Membrane Permeable-Phenotype (%) [9]: 9%
Population Mitochondria Different-Phenotype (%) [9]: 5%
Population Mitotic Cells (%) [9]: 17%
Population Normal (%) [9]: 97%
Population Pyknosed Nuclei (%) [9]: 15%
Population Tubulin-Different-Phenotype (%) [9]: 5%
Total Cell Count [9]: 304
Population Apoptotic (%) [10]: 76%
Population Membrane Permeable-Phenotype (%) [10]: 17%
Population Mitochondria Different-Phenotype (%) [10]: 11%
Population Mitotic Cells (%) [10]: 23%
Population Pyknosed Nuclei (%) [10]: 14%
Population Tubulin-Different-Phenotype (%) [10]: 12%
Total Cell Count [10]: 149
Population Apoptotic (%) [11]: 88%
Population Fragmented Nuclei (%) [11]: 29%
Population Healthy Nuclei (%) [11]: 35%
Population Hoechst High Intensity Objects (%) [11]: 12%
Population Membrane Permeable-Phenotype (%) [11]: 47%
Population Mitochondria Different-Phenotype (%) [11]: 65%
Population Mitotic Cells (%) [11]: 11%
Population Normal (%) [11]: 87%
Population Pyknosed Nuclei (%) [11]: 35%
Population Tubulin-Different-Phenotype (%) [11]: 62%
Total Cell Count [11]: 232
Population Apoptotic (%) [12]: 92%
Population Fragmented Nuclei (%) [12]: 30%
Population Hoechst High Intensity Objects (%) [12]: 6%
Population Mitochondria Different-Phenotype (%) [12]: 84%
Population Mitotic Cells (%) [12]: 7%
Population Normal (%) [12]: 93%
Population Pyknosed Nuclei (%) [12]: 34%
Population Tubulin-Different-Phenotype (%) [12]: 75%
Total Cell Count [12]: 131
